Reference: ChEMBL document CHEMBL3822412, “Exploiting Protein Conformational Change to Optimize Adenosine-Derived Inhibitors of HSP70” (J Med Chem, 2016)

Biological target: Heat shock cognate 71 kDa protein (Homo sapiens, UniProt P11142)
Test: Binding affinity to human truncated HSC70 NBD (1 to 381 residues) by SPR analysis
Settings: read-out: Kd
In short: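 Human HSC70-NBD (residues 1-381) amine-coupled to a CM5 chip to ~5000 RU, with 750 µM ADP present during coupling. Running buffer PBS pH 7.4 with 0.05% Tween20 and 5% DMSO. Eight-point dose response over 50–2000, 5–200 or 0.0625–2.5 µM. Flow 30 µL/min, 60 s injection, 120 s dissociation, no regeneration, unmodified reference cell. KD taken from equilibrium binding curves fitted to a 1:1 model. Geometric mean ± SEM, n≥3.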

Sequence of Heat shock cognate 71 kDa protein (P11142 whole entry, the tested form may be a part): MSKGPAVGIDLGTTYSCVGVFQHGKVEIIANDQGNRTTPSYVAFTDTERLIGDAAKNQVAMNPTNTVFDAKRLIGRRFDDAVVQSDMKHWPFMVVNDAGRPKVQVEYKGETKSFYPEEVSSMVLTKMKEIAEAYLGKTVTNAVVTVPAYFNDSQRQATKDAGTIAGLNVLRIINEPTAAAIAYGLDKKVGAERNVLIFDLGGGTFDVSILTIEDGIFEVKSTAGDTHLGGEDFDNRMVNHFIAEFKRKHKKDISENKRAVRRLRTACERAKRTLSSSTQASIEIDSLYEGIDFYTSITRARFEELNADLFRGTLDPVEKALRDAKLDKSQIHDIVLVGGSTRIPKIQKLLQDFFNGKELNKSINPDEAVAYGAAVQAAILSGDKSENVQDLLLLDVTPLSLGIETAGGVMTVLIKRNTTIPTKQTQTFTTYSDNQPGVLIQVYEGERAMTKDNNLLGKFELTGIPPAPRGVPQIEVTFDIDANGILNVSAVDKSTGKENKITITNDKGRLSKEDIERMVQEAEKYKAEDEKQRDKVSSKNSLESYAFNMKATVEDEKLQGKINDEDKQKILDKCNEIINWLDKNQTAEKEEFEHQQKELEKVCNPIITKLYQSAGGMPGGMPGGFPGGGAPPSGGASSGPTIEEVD

SMILES | Kd
COc1nc2c(N)ncnc2n1[C@@H]1O[C@H](CO)[C@@H](O)[C@H]1O | > 1000 µM
N#Cc1c(NCc2ccccc2)n([C@@H]2O[C@H](CO)[C@@H](O)[C@H]2O)c2ncnc(N)c12 | 2.8 µM
CNc1c(C#N)c2c(N)ncnc2n1[C@@H]1O[C@H](CO)[C@@H](O)[C@H]1O | 3.3 µM
Nc1ncnc2c1nc(N)n2[C@@H]1O[C@H](CO)[C@@H](O)[C@H]1O | 7 µM
Nc1ncnc2c1nc(NCc1ccc(F)cc1)n2[C@@H]1O[C@H](CO)[C@@H](O)[C@H]1O | 0.46 µM
Nc1ncnc2c1nc(NCc1ccccc1)n2[C@@H]1O[C@H](CO)[C@@H](O)[C@H]1O | 1.4 µM
Cc1ccc(CNc2nc3c(N)ncnc3n2[C@@H]2O[C@H](CO)[C@@H](O)[C@H]2O)cc1 | 0.3 µM
Nc1ncnc2c1nc(NCc1ccc3ncccc3c1)n2[C@@H]1O[C@H](CO)[C@@H](O)[C@H]1O | 0.72 µM
Nc1ncnc2c1ncn2[C@@H]1O[C@H](CO)[C@@H](O)[C@H]1O [ADENOSINE] | 110 µM
Nc1ncnc2c1nc(NCc1ccc(Cl)c(Cl)c1)n2[C@@H]1O[C@H](CO)[C@@H](O)[C@H]1O | 3.5 µM
Nc1ncnc2c1ncn2[C@@H]1O[C@H](COP(=O)(O)OP(=O)(O)O)[C@@H](O)[C@H]1O [ADENOSINE DIPHOSPHATE] | 0.32 µM
Nc1ncnc2c1nc(NCc1ccc(Cl)cc1)n2[C@@H]1O[C@H](CO)[C@@H](O)[C@H]1O | 0.28 µM
CNc1nc2c(N)ncnc2n1[C@@H]1O[C@H](CO)[C@@H](O)[C@H]1O | 17 µM
C[C@H]1O[C@@H](n2cnc3c(N)ncnc32)[C@H](O)[C@@H]1O [5'-Deoxyadenosine] | 130 µM
CNc1c(C(N)=O)c2c(N)ncnc2n1[C@@H]1O[C@H](CO)[C@@H](O)[C@H]1O | 30 µM
CN(C)c1nc2c(N)ncnc2n1[C@@H]1O[C@H](CO)[C@@H](O)[C@H]1O | > 1000 µM
CNc1nc2c(N)ncnc2n1[C@@H]1O[C@H](C)[C@@H](O)[C@H]1O | 27 µM

Same assay, conditions: read-out: pKd (converted)

SMILES | Kd
NC(=O)c1cn([C@@H]2O[C@H](CO)[C@@H](O)[C@H]2O)c2ncnc(N)c12 [SANGIVAMYCIN] | 3.24 µM
N#Cc1cn([C@@H]2O[C@H](CO)[C@@H](O)[C@H]2O)c2ncnc(N)c12 [TOYOCAMYCIN] | 91.2 µM
Nc1ncnc2c1ccn2[C@@H]1O[C@H](CO)[C@@H](O)[C@H]1O [TUBERCIDIN] | 28.2 µM
